Broadly, the EC50 is the concentration at which the effect is half-maximal. As usually defined, the MIC is the smallest concentration in the dilution series that meets the test's criterion for growth inhibition.

Experimental findings from publication PMC8369490 (ACS Infectious Diseases, 2021) are described below.

≈ marks a conversion by molar mass, not a printed value.

Series [1] relates to Rcs stress response (PrprA-mNG reporter) in E. coli TOP10F′ cells. The series can be described thus: Rcs stress reporter assay. The format is cell-based. The conditions noted are these: Escherichia coli, 3 h, read-out: stress reporter EC50 PrprA-mNG. In a few lines:
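TOP10F′ with pUA66-PrprA-mNG, at OD600 0.05 in M9, dispensed onto a 1:3 test-compound dilution series in 384-well plates. Positive control is an Hbp-secretion inhibitor at 200 μM; DMSO is the negative control. After 3 h nonshaken incubation, OD600 and mNG fluorescence (ex 488/em 535 nm) measured. EC50 derived from OD600-corrected fluorescence.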
For orientation: A reporter such as luciferase makes a cellular process visible.

Series [2] has as its system heat-shock response (PgroES-mNG reporter) in E. coli TOP10F′ cells. The series can be described thus: Heat-shock stress reporter assay. Conditions: Escherichia coli, 3 h, read-out: stress reporter EC50 PgroES-mNG. The format is cell-based. In a few lines: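 TOP10F′ carrying pEH3-empty and pUA66-PgroES-mNG, at OD600 0.05 in M9, added to 384-well plates with a 1:3 test-compound dilution series. Positive-control wells hold cells with pEH3-ssTorA-Hbp induced by 40 μM IPTG; DMSO controls included. After 3 h nonshaken incubation, OD600 and mNG fluorescence (ex 488/em 535 nm) read. EC50 from OD600-corrected fluorescence.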

Series [3] has as its system σ^E cell envelope stress response (PrpoE-mNG reporter) in E. coli TOP10F′ cells expressing Hbp. The series can be described thus: σ^E stress reporter assay. The format is cell-based. The conditions noted are these: Escherichia coli, 3 h, read-out: stress reporter EC50 PrpoE-mNG.
The test system of series [4] is E. coli TOP10F′ cells. Description: MIC in E. coli TOP10F′. Conditions: Escherichia coli, 10 h, read-out: toxicity E. coli MIC. In kind it is cell-based. The method in brief: (§1)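 Broth dilution in LB or MHB-II. Bacteria grown to mid-log at 37 °C in flasks, diluted to OD600 0.001 and added 1:1 to medium with 2-fold increasing test compound (0.5% DMSO final). Incubated at 37 °C in a plate reader with continuous linear shaking; OD600 every 15 min for 10 h. MIC is the lowest concentration with no growth detectable by OD600 at 10 h.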

Series [5] deals with HEK293 cells. The series can be described thus: HEK293 cell toxicity. In kind it is cell-based. Conditions: 48 h, dose-response up to 60 μM; dash = no toxicity. The method in brief: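 HEK293 cells kept in DMEM with 10% FBS at 37 °C, 5% CO2. Test compound dispensed as a 1:3 dilution series from DMSO stocks; DMSO as negative and tamoxifen as positive control. About 2000 cells per well incubated 48 h at 37 °C, 5% CO2, 90% humidity. Viability read with CellTiter-Glo reagent after 2 min shaking.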

Series [6] deals with E. coli MC4100 cells. Description: Potentiation of antibiotics. Conditions: E. coli MC4100, LB, 10 h. In kind it is cell-based, Escherichia coli.
For series [7], the system named is Escherichia coli (K12). Description: MIC against bacterial strains. The format is cell-based. The conditions noted are these: 10 h. In a few lines: as §1
For series [8], the system named is Enterococcus faecium VRE. Description: MIC against bacterial strains. In kind it is cell-based. Conditions: 10 h. The method in brief: as §1
The test system of series [9] is E. coli MC4100 expressing FhuA ΔC/Δ4L. The series can be described thus: Growth inhibition of E. coli expressing open channel FhuA ΔC/Δ4L. In kind it is cell-based, Escherichia coli. Conditions: E. coli MC4100, LB, 10 h.
Series [10] concerns Pseudomonas aeruginosa. Description: MIC against bacterial strains. In kind it is cell-based. The conditions noted are these: 10 h. The method in brief:
as §1

The test system of series [11] is BAM complex (BamABCDE) reconstituted in proteoliposomes. Description: OmpT folding in vitro assay with BAM proteoliposomes. The conditions noted are these: 100 μM compound, OmpT:SurA 1:42 versus 1:7. In kind it is biochemical, Escherichia coli. The method in brief: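 BAM proteoliposomes (His-tag-purified BamABCDE in DDM, reconstituted into E. coli polar lipids) with test compound and fluorogenic peptide in Tris/HCl, pH 6.5, preincubated 5 min at 30 °C. Mixed with a second subreaction of SurA plus guanidine-denatured OmpT at 1:7 or 1:42 OmpT:SurA. Fluorescence (ex 330/em 430 nm) read every 20 s for 80 min at 30 °C. Linear-phase slopes from three replicates, as % of DMSO.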

Series [12] deals with OMP levels in E. coli TOP10F′ cells. The series can be described thus: Cell envelope protein analysis. In kind it is cell-based, Escherichia coli. In a few lines:
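TOP10F′ cells grown 3 h in LB in flasks with one concentration of test compound. Cells pelleted, sonicated on ice in 10 mM Tris-HCl, 3 mM EDTA, pH 8.0 with protease inhibitors. Envelopes pelleted at 200 000g for 1 h at 4 °C and solubilised overnight at 4 °C in TBS with 1% DDM. SDS-PAGE and immunoblots, loading corrected by OD600; 3 independent experiments.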

Series [13] has as its system E. coli MC4100 bamA101. The series can be described thus: Growth inhibition of bamA101 knockdown strain versus wild-type. Conditions: E. coli MC4100 bamA101, MHB-II, 10 h. The format is cell-based, Escherichia coli. The method in brief: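 Wild-type MC4100 and bamA101 knockdown cells grown to mid-log at 37 °C, diluted to OD600 0.001 and mixed 1:1 with MHB-II containing 2-fold increasing test compound (0.5% DMSO final) in 96-well plates. Incubated at 37 °C with continuous linear shaking; OD600 read every 15 min. The 10 h OD600 is expressed as % growth versus DMSO-treated cells (100%).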

The subject of series [14] is Escherichia coli (uropathogenic). The series can be described thus: MIC against bacterial strains. In kind it is cell-based. The conditions noted are these: 10 h. In a few lines: as §1
For series [15], the system named is Bacillus subtilis 168. The series can be described thus: MIC against bacterial strains. The format is cell-based. In a few lines:
as §1

The test system of series [16] is Klebsiella pneumoniae. Description: MIC against bacterial strains. In kind it is cell-based. The conditions noted are these: 10 h. The method in brief:
as §1

Series [17] relates to secretion of autotransporter Hbp in E. coli MC1601 degP::S210A. Description: Hbp secretion analysis. In kind it is cell-based, Escherichia coli. Conditions: Western blotting. The method in brief: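 MC1061 degP::S210A cells grown in M9 to mid-log, diluted to OD600 0.1, mixed 1:1 with M9 containing test compound or DMSO (0.5% final). Hbp induced from pEH3 with 40 μM IPTG at 37 °C with shaking. Cells spun 5000g for 5 min; supernatant TCA-precipitated overnight at 4 °C. Lysates and medium run on 11% SDS-PAGE, immunoblotted (Hbp passenger, Hbp β-barrel, DegP), loading OD600-corrected.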
For orientation: Immunoblotting shows a protein as a band on a membrane.

In series [18] the test system is Acinetobacter baumannii. Description: MIC against bacterial strains. The format is cell-based. Conditions: 10 h. The method in brief:
as §1

Series [19] has as its target OmpT protease (Escherichia coli, UniProt P09169). The series can be described thus: OmpT protease activity, compound added after OmpT folding was completed. In kind it is biochemical. The conditions noted are these: 100 μM, added 2 h after start of folding reaction. The method in brief:
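BAM proteoliposomes (2 μM) mixed with SurA (140 μM) and denatured OmpT (20 μM) subreactions in Tris/HCl, pH 6.5, and held 2 h at 30 °C to prefold OmpT. Then combined with a subreaction of test compound (200 μM) or DMSO plus fluorogenic peptide; concentrations are per subreaction. Cleavage read at ex 330/em 430 nm for 80 min at 30 °C. Slope-based activity relative to DMSO.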

Series [20] has as its system Enterobacter cloacae. Description: MIC against bacterial strains. The format is cell-based. Conditions: 10 h. The method in brief: as §1
The test system of series [21] is Staphylococcus aureus MRSA. The series can be described thus: MIC against bacterial strains. In kind it is cell-based. The conditions noted are these: 10 h. The method in brief:
as §1

Setting [22] is: 0.25× MIC, cell envelopes, Western blotting.

Sequence of BAM complex (BamABCDE) reconstituted in proteoliposomes (P77774 20-392): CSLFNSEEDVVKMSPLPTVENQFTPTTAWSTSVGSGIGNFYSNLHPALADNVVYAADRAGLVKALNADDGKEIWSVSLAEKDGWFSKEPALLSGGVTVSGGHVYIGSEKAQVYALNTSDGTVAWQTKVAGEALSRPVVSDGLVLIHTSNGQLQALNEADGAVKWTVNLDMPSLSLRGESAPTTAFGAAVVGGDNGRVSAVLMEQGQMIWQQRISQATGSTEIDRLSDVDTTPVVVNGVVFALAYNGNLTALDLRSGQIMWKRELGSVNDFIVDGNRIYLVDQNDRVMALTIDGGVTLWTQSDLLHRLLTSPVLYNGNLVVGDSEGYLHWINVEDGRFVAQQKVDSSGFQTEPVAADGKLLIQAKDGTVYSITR
Sequence of BAM complex (BamABCDE) reconstituted in proteoliposomes (P0A903 25-344, further chain): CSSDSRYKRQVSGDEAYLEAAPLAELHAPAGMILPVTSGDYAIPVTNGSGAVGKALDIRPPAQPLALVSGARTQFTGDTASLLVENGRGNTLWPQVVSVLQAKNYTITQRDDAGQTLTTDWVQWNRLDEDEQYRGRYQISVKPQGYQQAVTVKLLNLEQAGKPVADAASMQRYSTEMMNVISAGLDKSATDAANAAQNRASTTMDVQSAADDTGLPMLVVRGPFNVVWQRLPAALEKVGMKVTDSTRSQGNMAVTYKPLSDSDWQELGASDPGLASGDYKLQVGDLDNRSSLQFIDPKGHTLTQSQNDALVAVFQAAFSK
Sequence of BAM complex (BamABCDE) reconstituted in proteoliposomes (P0A937 20-113, further chain): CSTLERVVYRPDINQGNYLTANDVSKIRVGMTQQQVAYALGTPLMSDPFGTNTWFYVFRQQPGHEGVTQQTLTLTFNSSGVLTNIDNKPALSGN
Sequence of BAM complex (BamABCDE) reconstituted in proteoliposomes (P0AC02 20-245, further chain): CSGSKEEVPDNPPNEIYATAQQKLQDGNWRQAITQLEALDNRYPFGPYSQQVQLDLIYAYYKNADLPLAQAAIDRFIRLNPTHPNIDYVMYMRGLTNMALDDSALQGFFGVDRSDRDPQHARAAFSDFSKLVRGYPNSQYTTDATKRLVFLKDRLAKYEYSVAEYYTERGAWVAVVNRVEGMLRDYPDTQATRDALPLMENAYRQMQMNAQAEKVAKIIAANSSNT
Sequence of OmpT protease (P09169 21-317): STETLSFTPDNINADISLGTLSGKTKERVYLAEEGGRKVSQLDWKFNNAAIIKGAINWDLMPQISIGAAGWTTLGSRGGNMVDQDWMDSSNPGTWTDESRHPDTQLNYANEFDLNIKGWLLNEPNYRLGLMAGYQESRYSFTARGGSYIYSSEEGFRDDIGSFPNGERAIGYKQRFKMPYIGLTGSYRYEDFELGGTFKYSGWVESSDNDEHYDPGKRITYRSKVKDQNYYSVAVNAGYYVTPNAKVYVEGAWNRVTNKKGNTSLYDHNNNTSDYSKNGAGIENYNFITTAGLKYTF

Regarding `CCOC(=O)C1=C(O)CCC(NC(=O)OC(C)(C)C)C1` (stereo not shown) [compound 1], the EC50 in series [1] was 38 µM; in [2] it was greater than 60 µM; in series [3] it was 1 µM. Also, the MIC in series [4] is greater than 200 µM.
Consider `CC(=O)Nc1cc(-c2nc(O)c3c(n2)CCC(NC(=O)OC(C)(C)C)C3)ccn1` (stereo not shown) [compound 3], for which the EC50 is 16 µM in series [1], greater than 60 µM in [2] and 7 µM in [3]. Also, the “toxicity HEK293 LD50” value in [5] was 20 µM. Besides, the MIC in [4] amounted to 25 µM (≈ 9.99 µg/mL).
For the compound `Nc1cc(-c2nc3c(c(NCc4ccccc4)n2)CC(N)CC3)ccn1` (stereo not shown) [compound 14, 2-(2-aminopyridin-4-yl)-N4-benzyl-5,6,7,8-tetrahydroquinazoline-4,6-diamine], the “fold decrease of MIC of vancomycin in presence of compound” value in series [6] (compound at 0.25× MIC (2: 12 μM, 14: 25 μM)) is 4 fold. Also, the “MICs of ampicillin and chloramphenicol in presence of compound” value in series [6] (compound at 0.25× MIC) was “largely unaffected”. Besides, the MIC in series [7] is 100 µM (≈ 34.6 µg/mL); in [8], greater than 200 µM; in series [10], 200 µM (≈ 69.3 µg/mL); in series [14], greater than 200 µM; in [15] (Bacillus subtilis 168, 10 h, highest concentration tested 200 μM), greater than 200 µM; in series [15] (Bacillus subtilis, 168, 10 h), greater than 200 µM. Moreover, the MIC in series [16] was greater than 200 µM; in series [18], 100 µM (≈ 34.6 µg/mL); in series [4], 100 µM (≈ 34.6 µg/mL); in [20], greater than 200 µM; in series [21], greater than 200 µM. For the same compound, the EC50 in [1] is 12 µM; in series [2] it was greater than 60 µM; in [3], greater than 60 µM. The “toxicity HEK293 LD50” value in series [5] came to 60 µM. For the same compound, in [9], the “effect of FhuA ΔC/Δ4L expression on MIC of the compound” value was “did not affect”. Also, the “influence of 6-fold excess of SurA on the inhibiting effect of the compound” value in series [11] was “did not influence”. Also, the “levels of the major β-barrel OMPs OmpF, OmpC, and OmpA compared to DMSO” value in series [12] (0.25× MIC (2: 12 μM, 14: 25 μM), cell envelopes, Western blotting) is “dropped considerably”. In addition, the “level of BamA” value in series [12] (setting [22]) is “severely reduced”. Moreover, the “levels of lipoproteins BamB and LpoB” value in [12] (setting [22]) is listed as “largely unaffected”. The “total levels of PhoE” value in series [12] (PhoE expressed from pEH3, 0.25× MIC and 0.5× MIC, 3 h, seminative PAGE) was “reduced total levels of PhoE in a dose-dependent manner”. The “antimicrobial effect (MIC) in bamA101 mutant versus wild-type” value in [13] was “enhanced antimicrobial effect”. The “Hbp processing in cells (pro-Hbp)” value in series [17] (0.25× MIC, whole cell lysates) was “accumulation of pro-Hbp”. For the same compound, the “amount of secreted Hbp passenger in the spent medium” value in series [17] (2 and 14 at 0.25× MIC, spent medium) was “decreased”. Further, in series [19], the “effect on OmpT protease activity when added after OmpT was folded” value was “inhibiting effect”.
Consider `CN[C@H](CC(C)C)C(=O)N[C@H]1C(=O)N[C@@H](CC(N)=O)C(=O)N[C@H]2C(=O)N[C@H]3C(=O)N[C@H](C(=O)N[C@H](C(=O)O)c4cc(O)cc(O)c4-c4cc3ccc4O)[C@H](O)c3ccc(c(Cl)c3)Oc3cc2cc(c3O[C@@H]2O[C@H](CO)[C@@H](O)[C@H](O)[C@H]2O[C@H]2C[C@](C)(N)[C@H](O)[C@H](C)O2)Oc2ccc(cc2Cl)[C@H]1O` [vancomycin, reference compound], for which, in series [9], the “permeability upon FhuA ΔC/Δ4L expression” value was “clearly increased”.
